# Measurements from different studies.
# Each line is one published result; the experiments were not run side by side.
# Target: Testis-specific serine/threonine-protein kinase 1 (TSSK1B, Homo sapiens, UniProt Q9BXA7)
# One construct used (Q9BXA7 1-367): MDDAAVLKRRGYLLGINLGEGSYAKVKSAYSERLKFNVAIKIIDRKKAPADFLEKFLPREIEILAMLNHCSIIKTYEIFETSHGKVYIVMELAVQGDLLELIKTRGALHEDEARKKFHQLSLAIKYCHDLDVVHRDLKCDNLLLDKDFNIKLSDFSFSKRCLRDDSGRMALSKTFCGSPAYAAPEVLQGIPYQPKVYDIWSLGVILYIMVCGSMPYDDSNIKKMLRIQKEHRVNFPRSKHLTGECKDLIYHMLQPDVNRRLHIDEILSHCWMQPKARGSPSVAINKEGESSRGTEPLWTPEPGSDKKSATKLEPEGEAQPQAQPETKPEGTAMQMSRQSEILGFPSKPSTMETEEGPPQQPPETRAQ
SMILES,observed,action,technique,concentration,endpoint,value
CCN(CC)CCNC(=O)c1c(C)[nH]c(/C=C2\C(=O)Nc3ccc(F)cc32)c1C,enzyme activity,inhibitor,,0.3 µM,inhibition,-1%
CC(C)(C)c1nc2c(s1)c1nc(N)ncc1c1ccc(NS(=O)(=O)c3c(F)cccc3F)c(F)c12,enzyme activity,inhibitor,radiometric,1 µM,remaining activity,88%
COc1cc2ncnc(Nc3ccc(Oc4ccccc4)c(C)c3C)c2cc1OC,enzyme activity,inhibitor,,1 µM,inhibition,4%
C[C@H](c1cccc(C#N)c1)n1cc(Cl)cc(C(N)=O)c1=N,cell-free assay,,competition with immobilised ligand,1 µM,remaining binding,96%
O=C(Nc1cnn(-c2csc(C(=O)NC3COC3)c2)c1)Nc1ccccc1Cl,enzyme activity,inhibitor,,5 µM,remaining activity,102%
CS(=O)(=O)N1CCCC(NC(=O)[C@H](CCC2CCCCC2)NC(=O)c2ccc(CNC(=O)c3cnc4ccccn34)cc2)C1 (some centres unmarked),cell-free assay,,competition with immobilised ligand,0.1 µM,remaining binding,94%
Cc1ccc(NC(=O)c2ccc(CN3CCN(C)CC3)cc2)cc1Nc1nc(-c2cccnc2)cs1,cell-free assay,,,0.5 µM,remaining signal,100%
CN(C)C1CCN(CC#Cc2nn(C3CCCC3)c3nc(NCc4ccccc4)ncc23)C1 (centres unmarked),enzyme activity,inhibitor,FRET,0.1 µM,inhibition,4%
Cc1ccc(C(=O)Nc2ccc(CN3CCN(C)CC3)c(C(F)(F)F)c2)cc1C#Cc1cnc2cccnn12,enzyme activity,inhibitor,,23.5 nM,remaining activity,83%
Cc1sc(C(=O)NC2COC2)cc1-n1cc(NC(=O)Nc2c(F)cccc2Cl)cn1,enzyme activity,inhibitor,,10 µM,remaining activity,103%
CCCOc1ccc(OC)c(F)c1C(=O)c1ccc(C(=O)N[C@@H]2CNC[C@H]2NC(=O)c2ccc3[nH]ncc3c2)cc1,enzyme activity,inhibitor,,10 µM,remaining activity,70%
CN1CC(Oc2cnc(C#N)cc2-c2ccn3nc(NC(=O)C4CC4)cc3c2)C1,enzyme activity,inhibitor,,1 µM,inhibition,9%
Cc1cc(NC(=O)c2cccc3cc(-c4cccc5[nH]nc(N)c45)ccc23)ccc1F,enzyme activity,inhibitor,,0.1 µM,activity vs control,86%
FC(F)(F)c1ccc2c(c1)nc(-c1cccnc1)n2C1CC1,cell-free assay,,competition with immobilised ligand,1 µM,remaining binding,100%
Cc1ccc(NC(=O)c2ccc(C)c(C(F)(F)F)c2)cc1C#Cc1nn(C2CCC(O)CC2)c2ncnc(N)c12 (centres unmarked),cell-free assay,,,10 µM,remaining signal,100%
COc1ccc2c(O[C@@H]3C[C@H]4C(=O)N[C@]5(C(=O)O)CC5/C=C\CCCCC[C@H](NC(=O)OC5CCCC5)C(=O)N4C3)cc(-c3csc(NC(=O)C(C)C)n3)nc2c1C (some centres unmarked),cell-free assay,,competition with immobilised ligand,1 µM,remaining binding,70%
N#CCCc1ccc2c(c1)-c1[nH]c3ccc([N+](=O)[O-])cc3c1CC(=O)N2,cell-free assay,,,0.5 µM,remaining signal,59.2%
CN(C)C(=O)Cn1cc(-c2nc(C3(c4ccc(-c5cnc(N)nc5)cc4)CC3)no2)cn1,cell-free assay,,competition with immobilised ligand,1 µM,remaining binding,100%
Cc1ccc(Nc2nccc(N(C)c3ccc4c(C)n(C)nc4c3)n2)cc1S(N)(=O)=O,enzyme activity,inhibitor,,0.3 µM,inhibition,-1%
O=C(Nc1cccnn1)N1CC(C/C=C/c2cncc(Oc3ccc(C(F)(F)F)cn3)n2)C1,cell-free assay,,competition with immobilised ligand,1 µM,remaining binding,100%
CCN(CC)c1ccc(C2=NNC(=O)CC2C)cc1[N+](=O)[O-] (centres unmarked),enzyme activity,inhibitor,,10 µM,remaining activity,96%
CNC(=O)c1ccc(Nc2ncc(C(F)(F)F)c(NCc3nccnc3N(C)S(C)(=O)=O)n2)cc1,cell-free assay,,competition with immobilised ligand,0.1 µM,remaining binding,64%
CNC(=O)c1cc(Oc2ccc(NC(=O)Nc3ccc(Cl)c(C(F)(F)F)c3)cc2)ccn1,enzyme activity,inhibitor,,10 µM,inhibition,2%
